The structures appear in SMILES notation. Where a SMILES comes first, the peptide text is derived from it. Bridges are numbered along the chain shown (N, C = ends). [ ]: non-standard residue; d: D form. Bip = N[C@@H](Cc1ccc(-c2ccccc2)cc1)C(=O)O; NMeS = CN[C@@H](CO)C(=O)O Some results are limits rather than exact numbers.

Usually GI50 stands for the concentration at which growth is held to half of that of the control. The term IC50 denotes the concentration at which inhibition is half-maximal. As a reminder, the Ki is the dissociation constant of the complex between target and ligand, obtained from inhibition or displacement.

Data set [1] concerns SJSA-1 cells. Description: WST-1 cell proliferation assay in SJSA-1 cells. To be noted: Homo sapiens, SJSA-1, 24 h, read-out: GI50 growth inhibition. It counts as cell-based. The method in brief: (§1)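 Cells were exposed for 24 h to varying concentrations of the synthesized macrocyclic peptide MDM2 inhibitors, and proliferation was read out by the WST-1 assay. The same test was run in MDM2-dependent SJSA-1 cells and in p53-mutant SW-480 cells, the latter as a control line. A small-molecule MDM2 inhibitor served as the positive control.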
(In general: Tetrazolium assays rely on reduction of a dye to a coloured formazan, in cell work by metabolically active cells.)

Another data set concerns the target MDM2 (Homo sapiens, UniProt Q00987). Description: TR-FRET competition. It counts as binding. In general terms: In TR-FRET formats the signal depends on donor and acceptor labels being close together.
In another data set the target is T1, MDM4 (Homo sapiens, UniProt O15151).
T1 sequence (O15151 2-185): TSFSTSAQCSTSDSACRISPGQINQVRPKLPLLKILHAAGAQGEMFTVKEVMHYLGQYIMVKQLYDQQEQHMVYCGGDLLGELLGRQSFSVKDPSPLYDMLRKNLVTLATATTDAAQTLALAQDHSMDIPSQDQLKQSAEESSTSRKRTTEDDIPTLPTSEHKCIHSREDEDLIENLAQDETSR
The data set can be described thus: TR-FRET competition. To be noted: His(96) of MDM2 replaced by proline in MDM4. The data set is classed as binding.

Data set [2] concerns SJSA-1 cells. Description: SJSA-1 cellular assay. It counts as cell-based. To be noted: tested up to 30 μM.
For data set [3], the system named is nuclear MDM2 in SJSA-1 cells. The data set can be described thus: MDM2 immunofluorescence. It counts as cell-based. Particulars: 4 hours.
For a further data set, the system named is SW-480 cells. Description: WST-1 cell proliferation assay in SW-480 cells. The data set is classed as cell-based. To be noted: p53-mutant SW-480 cells, 24 hours. The method in brief:
as §1

Sequence of MDM2 (Q00987 2-188): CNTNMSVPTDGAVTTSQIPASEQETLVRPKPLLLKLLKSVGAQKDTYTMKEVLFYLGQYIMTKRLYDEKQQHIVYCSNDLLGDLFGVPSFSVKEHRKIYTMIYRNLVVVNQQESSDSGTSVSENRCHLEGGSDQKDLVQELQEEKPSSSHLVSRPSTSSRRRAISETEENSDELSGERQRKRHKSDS

On to `COc1cc2c(cc1OC(C)C)[C@H](c1ccc(Cl)cc1)N(c1ccc(N(C)C[C@H]3CC[C@H](N4CCN(C)C(=O)C4)CC3)cc1)C(=O)C2` [CGM097], for which the GI50 in the data set on SJSA-1 cells [1] is roughly 1000 nM.
As for `CC(C)[C@@H]1NC(=O)[C@H](CO)NC(=O)[C@H](CO)NC(=O)[C@H](CO)N(C)C(=O)[C@H](CC(=O)O)NC(=O)[C@H](CO)NC(=O)[C@H](Cc2ccccc2)NC(=O)CSC[C@@H](C(=O)NCC(N)=O)NC(=O)[C@H](CC(N)=O)NC(=O)[C@H](CCCNC(=N)N)NC(=O)[C@H](Cc2ccc(-c3ccccc3)cc2)NC(=O)[C@H](Cc2ccc(-c3ccccc3)cc2)NC(=O)[C@H](CC(N)=O)NC(=O)[C@@H]2CCCN2C1=O` [CMR19] ({CH2CO}-FSD[NMeS]SSVPN[Bip][Bip]RNCG-NH2; thioether N-14), on MDM2, the IC50 was 0.18 nM and the Ki is 0.15 nM. In addition, at MDM4, the “loss in affinity for MDM4 versus MDM2” value is recorded as “more than thousand fold loss in affinity”. Also, the “cytotoxic response on SJSA-1 cells” value in the data set with SJSA-1 cells [2] was “did not observe any cytotoxic response”.
For the compound `CC(C)[C@@H]1NC(=O)[C@H](CO)NC(=O)[C@H](CO)NC(=O)[C@H](CO)N(C)C(=O)[C@H](CC(=O)O)NC(=O)[C@H](CO)NC(=O)[C@H](Cc2ccccc2)NC(=O)CSC[C@@H](C(=O)NCC(N)=O)NC(=O)[C@H](CC(N)=O)NC(=O)[C@H](CCCNC(=N)N)NC(=O)[C@H](C)NC(=O)[C@H](Cc2ccc(-c3ccccc3)cc2)NC(=O)[C@H](CC(N)=O)NC(=O)[C@@H]2CCCN2C1=O` [MMS95] ({CH2CO}-FSD[NMeS]SSVPN[Bip]ARNCG-NH2; thioether N-14), on MDM2, the IC50 is greater than 10000 nM and the “binding to MDM2 in the TR-FRET assay” value was “no binding”. In addition, the “concentration-dependent enrichment of nuclear MDM2 (quantified fluorescence)” value in data set [3] (0.4-10 µM) is listed as “does not”. The “enrichment of MDM2 in the nuclei compared to the DMSO control” value in data set [3] (37 °C, immunofluorescence) is “did not result in increased nuclear staining”.
For the compound `CC(=O)N[C@@H](CSSC[C@H](N)C(=O)NCCOCCOCC(=O)NCCOCCOCC(=O)N[C@H]1CCCCNC(=O)CC[C@@H](C(N)=O)NC(=O)[C@H](CCCNC(=N)N)NC(=O)[C@@H](CCCNC(=N)N)NC(=O)[C@H](CCCNC(=N)N)NC(=O)[C@@H](CCCNC(=N)N)NC(=O)[C@H](CCCNC(=N)N)NC(=O)[C@@H](CCCNC(=N)N)NC(=O)[C@H](CCCNC(=N)N)NC(=O)[C@@H](CCCNC(=N)N)NC(=O)[C@H](CCCNC(=N)N)NC(=O)[C@@H](CCCNC(=N)N)NC1=O)C(=O)NCCCC[C@H](NC(=O)CNC(=O)[C@@H]1CSCC(=O)N[C@@H](Cc2ccccc2)C(=O)N[C@@H](CO)C(=O)N[C@@H](CC(=O)O)C(=O)N(C)[C@@H](CO)C(=O)N[C@@H](CO)C(=O)N[C@@H](CO)C(=O)N[C@@H](C(C)C)C(=O)N2CCC[C@H]2C(=O)N[C@@H](CC(N)=O)C(=O)N[C@@H](Cc2ccc(-c3ccccc3)cc2)C(=O)N[C@@H](Cc2ccc(-c3ccccc3)cc2)C(=O)N[C@@H](CCCNC(=N)N)C(=O)N[C@@H](CC(N)=O)C(=O)N1)C(N)=O` [CMR19-cR10], the growth inhibitory effect result with SW-480 cells is reported as “no growth inhibition”.

(Values after paper PMC8637822 (RSC Chemical Biology, 2021).)
